Results reported in PMC6626631 (Biochemical and biophysical research communications, 2018).
pIC50: −log10 of the molar value. “Also recorded” adds a separate entry of the source.

What was measured:
Assay type in all cases: biochemical
[1] = target: Human DRP1 (1—699) (Homo sapiens, UniProt O00429); experiment: Liposome-dependent malachite green GTPase activity assay, DRP1
Summary of the method: (§1)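 Ni-NTA-purified E. coli enzyme (tag removed for dynamin-1, OPA1), 0.6 μM, preincubated 20 min RT with 80:20 soybean polar lipid:cardiolipin liposomes (0.1 mg/mL) and compound or DMSO; started by 1 mM GTP at 37 °C in 10 mM Hepes pH 7.0, 100 mM KCl, 4 mM MgCl2, 1% DMSO. EDTA stop, malachite green, A650 to phosphate rate; IC50 4-parameter fit.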

[2] = target: T1, OPA1 (195—960) (Homo sapiens, UniProt O60313); experiment: Liposome-dependent malachite green GTPase activity assay, OPA1; conditions: read-out: Potency of inhibition, OPA1; data not shown
T1 sequence (O60313 195-960): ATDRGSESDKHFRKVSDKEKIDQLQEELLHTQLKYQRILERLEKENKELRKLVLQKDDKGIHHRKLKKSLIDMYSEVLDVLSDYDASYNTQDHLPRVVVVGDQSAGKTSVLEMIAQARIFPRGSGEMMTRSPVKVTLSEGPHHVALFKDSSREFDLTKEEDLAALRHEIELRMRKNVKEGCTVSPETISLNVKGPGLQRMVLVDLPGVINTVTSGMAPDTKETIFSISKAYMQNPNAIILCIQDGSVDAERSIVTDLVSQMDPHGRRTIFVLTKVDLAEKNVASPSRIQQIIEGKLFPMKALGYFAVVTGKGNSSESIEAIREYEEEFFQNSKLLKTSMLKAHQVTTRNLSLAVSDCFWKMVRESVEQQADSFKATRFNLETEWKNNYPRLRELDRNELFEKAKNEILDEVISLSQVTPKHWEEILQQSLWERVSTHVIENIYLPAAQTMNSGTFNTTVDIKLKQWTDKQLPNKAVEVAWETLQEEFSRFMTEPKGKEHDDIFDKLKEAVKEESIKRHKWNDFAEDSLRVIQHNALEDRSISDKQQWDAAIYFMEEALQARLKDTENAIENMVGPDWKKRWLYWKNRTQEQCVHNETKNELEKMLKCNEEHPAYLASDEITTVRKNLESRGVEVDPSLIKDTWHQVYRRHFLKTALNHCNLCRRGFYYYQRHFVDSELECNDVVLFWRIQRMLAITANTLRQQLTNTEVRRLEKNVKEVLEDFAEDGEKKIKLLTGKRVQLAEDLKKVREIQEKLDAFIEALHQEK
Summary of the method: as §1

[3] = target: DRP1 (Homo sapiens, UniProt O00429); experiment: Malachite green GTPase activity assay in the absence of liposomes, DRP1; conditions: dose response in presence vs absence of liposomes
Chain of DRP1 (O00429 1-699 isoform O00429-4): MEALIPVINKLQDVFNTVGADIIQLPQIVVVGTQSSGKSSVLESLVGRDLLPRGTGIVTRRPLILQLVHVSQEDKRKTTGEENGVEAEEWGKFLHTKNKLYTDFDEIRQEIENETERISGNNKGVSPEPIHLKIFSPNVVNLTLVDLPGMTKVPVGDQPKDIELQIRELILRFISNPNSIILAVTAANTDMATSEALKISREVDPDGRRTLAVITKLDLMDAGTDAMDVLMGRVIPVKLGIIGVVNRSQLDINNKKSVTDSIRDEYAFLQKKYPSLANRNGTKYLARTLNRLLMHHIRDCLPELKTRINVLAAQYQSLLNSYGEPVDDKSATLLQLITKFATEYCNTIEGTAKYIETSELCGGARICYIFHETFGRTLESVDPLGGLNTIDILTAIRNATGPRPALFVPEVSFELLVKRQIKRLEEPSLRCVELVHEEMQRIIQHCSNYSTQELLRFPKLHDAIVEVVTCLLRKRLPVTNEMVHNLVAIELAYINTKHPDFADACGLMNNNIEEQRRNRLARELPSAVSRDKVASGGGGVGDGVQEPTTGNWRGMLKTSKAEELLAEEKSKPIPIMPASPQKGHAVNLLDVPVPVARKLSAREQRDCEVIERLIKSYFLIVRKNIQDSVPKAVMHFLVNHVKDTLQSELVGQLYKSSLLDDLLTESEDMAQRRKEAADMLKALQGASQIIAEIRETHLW

[4] = target: T2, dynamin-1 (1—752) (Homo sapiens, UniProt Q05193); experiment: Liposome-dependent malachite green GTPase activity assay, dynamin-1; conditions: read-out: Potency of inhibition, dynamin-1; data not shown
T2 sequence (Q05193 1-752): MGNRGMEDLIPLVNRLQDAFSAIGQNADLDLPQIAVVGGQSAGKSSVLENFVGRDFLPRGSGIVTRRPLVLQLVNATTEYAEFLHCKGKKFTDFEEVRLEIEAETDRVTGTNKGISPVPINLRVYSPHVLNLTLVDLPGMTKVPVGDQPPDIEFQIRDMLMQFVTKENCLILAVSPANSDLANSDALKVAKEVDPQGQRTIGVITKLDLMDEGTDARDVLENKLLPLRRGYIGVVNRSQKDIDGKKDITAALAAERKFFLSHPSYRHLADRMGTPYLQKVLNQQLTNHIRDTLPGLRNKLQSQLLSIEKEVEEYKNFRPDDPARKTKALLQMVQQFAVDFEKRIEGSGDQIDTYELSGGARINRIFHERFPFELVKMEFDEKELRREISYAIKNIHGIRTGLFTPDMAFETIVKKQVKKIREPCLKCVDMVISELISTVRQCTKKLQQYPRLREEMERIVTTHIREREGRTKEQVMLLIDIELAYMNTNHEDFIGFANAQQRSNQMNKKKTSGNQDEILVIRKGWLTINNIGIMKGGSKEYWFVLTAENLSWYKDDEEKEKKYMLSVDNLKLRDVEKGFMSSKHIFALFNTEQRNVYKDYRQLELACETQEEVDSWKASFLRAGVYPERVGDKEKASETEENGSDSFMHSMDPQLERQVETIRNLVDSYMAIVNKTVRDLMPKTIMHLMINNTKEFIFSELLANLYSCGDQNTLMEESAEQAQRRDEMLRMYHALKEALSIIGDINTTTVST
Summary of the method: as §1

Chain of Human DRP1 (1—699) (O00429 1-699 isoform O00429-4): as the sequence (O00429 1-699 isoform O00429-4) above

Compound	Inhibition of DRP1 GTPase activity (in words) ([1]; presence of liposomes, up to 100 μM compound concentration)	pIC50 [2]	Potency/activity in the absence of liposomes [3]	pIC50 [4]	pIC50 ([1]; read-out: Potency of inhibition, DRP1, data not shown)
COc1cc(-n2c(=S)[nH]c3ccccc3c2=O)c(Cl)cc1Cl [mdivi-1]	did not inhibit oligomeric DRP1 GTPase activity; also recorded: do not inhibit DRP1 up to 100 μM	–	–	–	–
Nc1nc2c(ncn2[C@@H]2O[C@H](COP(=O)(O)OP(=O)(O)OP(O)(O)=S)[C@@H](O)[C@H]2O)c(=O)[nH]1 [GTPγS]	–	3.30 to 3.52	unaffected by liposomes	3.30 to 3.52	3.30 to 3.52
